Results published in BindingDB's records for doi:10.1021/jm030311v (Southern Research Institute, 2004).

Assays:
[1] = Apparent antagonist activity determined by measuring the ability to inhibit stimulation of [35S]GTP-gamma-S, binding to opioid receptor delta 1 in guinea pig caudate membranes
[2] = Inhibitory concentration required for 50% inhibition of antagonism towards opioid receptor delta 1 in [35S]GTP-gamma-S, binding assay in guinea pig caudate
[3] = molecular target: Kappa-type opioid receptor (Cavia porcellus, UniProt P41144); test: Apparent binding affinity of compound was determined by antagonism towards Opioid receptor kappa 1 in [35S]GTP-gamma-S, binding assay in guinea pig caudate
Sequence of Kappa-type opioid receptor (P41144 whole entry): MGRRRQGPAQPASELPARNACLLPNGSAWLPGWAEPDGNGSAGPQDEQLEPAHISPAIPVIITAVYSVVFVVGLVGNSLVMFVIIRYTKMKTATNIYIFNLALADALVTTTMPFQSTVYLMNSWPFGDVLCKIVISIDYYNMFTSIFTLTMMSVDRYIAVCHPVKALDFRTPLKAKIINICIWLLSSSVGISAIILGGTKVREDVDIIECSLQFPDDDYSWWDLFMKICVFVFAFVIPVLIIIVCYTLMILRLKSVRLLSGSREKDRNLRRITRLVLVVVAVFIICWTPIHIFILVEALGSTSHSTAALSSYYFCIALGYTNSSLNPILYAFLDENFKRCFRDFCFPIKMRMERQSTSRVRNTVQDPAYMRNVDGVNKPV

Mu-type opioid receptor [4] = molecular target: T1, Mu-type opioid receptor (Cavia porcellus, UniProt P97266); test: Apparent binding affinity of compound was determined by antagonism towards Opioid receptor mu 1 in [35S]GTP-gamma-S, binding assay in guinea pig caudate
T1 sequence (P97266 whole entry): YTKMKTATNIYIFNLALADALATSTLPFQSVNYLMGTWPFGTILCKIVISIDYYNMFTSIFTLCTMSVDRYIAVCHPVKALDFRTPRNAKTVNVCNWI

Mu-type opioid receptor [5] = molecular target: T1, Mu-type opioid receptor; test: Agonistic activity towards Opioid receptor mu 1 was determined in [35S]GTP-gamma-S, binding assay in guinea pig caudate
Method in brief: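 Guinea pig caudate membranes (10-20 µg protein) incubated 3 h at 22 °C in Tris-HCl pH 7.4 containing 100 mM NaCl, 10 mM MgCl2, 1 mM EDTA, 100 µM GDP and 0.05-0.1 nM [35S]GTP-γ-S, then filtered and counted. Nonspecific binding defined with 10 µM GTP-γ-S. Site isolation used CTAP, nor-BNI, NTI or TIPP. […] Three experiments pooled; logistic fit.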

## CN1CC[C@]23c4c5ccc(O)c4O[C@H]2c2ncc(-c4ccc(Cl)cc4)cc2C[C@H]3C1C5 [6-(4-chlorophenyl)-19-methyl-(2R,10R)-11-oxa-8,19-diazahexacyclo[10.9.1.01,10.02,18.04,9.016,22]docosa-4(9),5,7,12,14,16(22)-hexaen-13-ol]
[1]
  Ki: 11 nM

## CN1CC[C@]23c4c5ccc(O)c4O[C@H]2c2ncc(-c4ccccc4)cc2C[C@@]3(O)C1C5 [19-methyl-6-phenyl-(2S,10R)-11-oxa-8,19-diazahexacyclo[10.9.1.01,10.02,18.04,9.016,22]docosa-4(9),5,7,12,14,16(22)-hexaene-2,13-diol]
[2]
  IC50: 920 nM

## CN1CC[C@]23c4c5ccc(O)c4O[C@H]2c2ncc(-c4ccc(Cl)cc4)cc2C[C@@]3(O)C1C5 [6-(4-chlorophenyl)-19-methyl-(2S,10R)-11-oxa-8,19-diazahexacyclo[10.9.1.01,10.02,18.04,9.016,22]docosa-4(9),5,7,12,14,16(22)-hexaene-2,13-diol]
[3]
  Ki: 767 nM
Mu-type opioid receptor [4]
  Ki: > 1000 nM

## CN1CC[C@]23c4c5ccc(O)c4O[C@H]2c2ncc(-c4ccc(Cl)c(Cl)c4)cc2C[C@H]3C1C5 [6-(3,4-dichlorophenyl)-19-methyl-(2R,10R)-11-oxa-8,19-diazahexacyclo[10.9.1.01,10.02,18.04,9.016,22]docosa-4(9),5,7,12,14,16(22)-hexaen-13-ol]
[2]
  IC50: 74 nM

## CN1CC[C@]23c4c5ccc(O)c4O[C@H]2c2ncccc2C[C@H]3C1C5 [19-methyl-(2R,10R)-11-oxa-8,19-diazahexacyclo[10.9.1.01,10.02,18.04,9.016,22]docosa-4(9),5,7,12,14,16(22)-hexaen-13-ol]
[1]
  Ki: 595 nM

## Oc1ccc2c3c1O[C@H]1c4ncc(-c5ccc(Cl)cc5)cc4C[C@H]4C(C2)N(CC2CC2)CC[C@]314 [6-(4-chlorophenyl)-19-cyclopropylmethyl-(2R,10R)-11-oxa-8,19-diazahexacyclo[10.9.1.01,10.02,18.04,9.016,22]docosa-4(9),5,7,12,14,16(22)-hexaen-13-ol]
[1]
  Ki: 1.6 nM

## Oc1ccc2c3c1OC1c4ncc(-c5ccc(Cl)cc5)cc4C[C@@]4(O)[C@@H](C2)N(CC2CC2)CC[C@]314 (stereo partly drawn) [5'-(Chlorophenyl)-17-(cyclopropylmethyl) -6,7-didehydro-3,14-dihydroxy-4,5alpha-epoxypyrido-[2',3':6,7]morphinan]
[1]
  Ki: 0.18 nM

## C[C@@H](NC(=O)[C@@H](N)Cc1ccc(O)cc1)C(=O)NCC(=O)N(C)[C@@H](Cc1ccccc1)C(=O)NCCO [[tyrosyl-3,5-3H(N)]-D-Ala2-Mephe4-glyol5-enkephalin]
Mu-type opioid receptor [5]
  EC50: 414 nM

## CN1CC[C@]23c4c5ccc(O)c4O[C@H]2c2ncc(-c4ccc(Cl)cc4Cl)cc2C[C@H]3C1C5 [6-(2,4-dichlorophenyl)-19-methyl-(2R,10R)-11-oxa-8,19-diazahexacyclo[10.9.1.01,10.02,18.04,9.016,22]docosa-4(9),5,7,12,14,16(22)-hexaen-13-ol]
[1]
  Ki: 1.1 nM

## CN1CC[C@]23c4c5ccc(O)c4O[C@H]2c2ncc(-c4ccc(Br)cc4)cc2C[C@H]3C1C5 [6-(4-bromophenyl)-19-methyl-(2R,10R)-11-oxa-8,19-diazahexacyclo[10.9.1.01,10.02,18.04,9.016,22]docosa-4(9),5,7,12,14,16(22)-hexaen-13-ol]
[2]
  IC50: 55 nM
